# Laboratory results as given in ChEMBL document CHEMBL1134467, “Novel, nonpeptidic cyanamides as potent and reversible inhibitors of human cathepsins K and L” (J Med Chem, 2001).
# Experiments:
# Cathepsin B = Cathepsin B (Homo sapiens, UniProt P07858); experiment: Inhibitory activity tested against Human Cathepsin B using Z-Phe-Arg-pNA as substrate
# Procathepsin L = Procathepsin L (Homo sapiens, UniProt P07711); experiment: Inhibitory activity tested against Human Cathepsin L using Z-Phe-Arg-pNA as substrate
# Chain of Procathepsin L (P07711 whole entry): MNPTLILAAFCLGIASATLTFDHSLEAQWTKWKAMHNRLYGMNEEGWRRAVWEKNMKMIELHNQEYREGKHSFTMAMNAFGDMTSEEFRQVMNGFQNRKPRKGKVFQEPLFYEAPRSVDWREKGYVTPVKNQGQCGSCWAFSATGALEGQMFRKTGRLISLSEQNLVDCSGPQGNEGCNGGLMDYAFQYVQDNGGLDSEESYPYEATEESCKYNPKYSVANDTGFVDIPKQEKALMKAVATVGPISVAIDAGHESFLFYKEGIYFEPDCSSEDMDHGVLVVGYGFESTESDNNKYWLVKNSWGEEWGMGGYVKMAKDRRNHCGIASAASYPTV
# Cathepsin K [1] = target: T1, Cathepsin K (Homo sapiens, UniProt P43235); experiment: Inhibitory activity tested against Human Cathepsin K using Z-Phe-Arg-pNA as substrate
# T1 sequence (P43235 whole entry): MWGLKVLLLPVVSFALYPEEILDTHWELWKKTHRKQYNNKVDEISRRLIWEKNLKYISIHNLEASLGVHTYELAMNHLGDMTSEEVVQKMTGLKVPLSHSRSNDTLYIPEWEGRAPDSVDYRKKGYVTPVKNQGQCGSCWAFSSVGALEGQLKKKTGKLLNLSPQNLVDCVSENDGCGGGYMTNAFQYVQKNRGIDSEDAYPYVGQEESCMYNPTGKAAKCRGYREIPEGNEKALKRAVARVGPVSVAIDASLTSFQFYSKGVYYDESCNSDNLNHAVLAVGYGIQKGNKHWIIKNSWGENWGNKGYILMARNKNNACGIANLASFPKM
# Cathepsin K [2] = target: T1, Cathepsin K; experiment: Inhibition of Cathepsin K at pH 7
# How it was run: (§1)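 Recombinant human cathepsin K IC50 without glutathione at pH 5.5 or 7.0. Compound preincubated 30 min with enzyme, then 25 μM Z-Phe-Arg-pNA added. Activity read as OD increase at 405 nm. Percent inhibition set against a vehicle control. IC50 from a four-parameter logistic fit.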
# Cathepsin K [3] = target: T1, Cathepsin K; experiment: Effect of 10 mM of GSH on the inhibitory activity of compound against Cathepsin K, at pH 5.5
# How it was run: (§2)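 Recombinant human cathepsin K IC50 with 10 mM glutathione at pH 5.5 or pH 7.0. Compounds preincubated 30 min with GSH before enzyme addition, then 30 min with enzyme before 25 μM Z-Phe-Arg-pNA. Activity read as OD increase at 405 nm. IC50 fitted to a four-parameter logistic model.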
# Cathepsin K [4] = target: T1, Cathepsin K; experiment: Inhibition of Cathepsin K at pH 5.5; how it was run: as §1
# Cathepsin K [5] = target: T1, Cathepsin K; experiment: Effect of 10 mM of GSH on the inhibitory activity against Cathepsin K, at pH 7; how it was run: as §2
# Cathepsin K [6] = target: T1, Cathepsin K; experiment: Inhibitory activity tested against Human Cathepsin K […] using gelatinase assay
# How it was run: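 Recombinant human cathepsin K gelatinase activity on DQ gelatin, 0.25 mg/mL final. Run in 50 mM MES pH 5.5 with 2.5 mM DTT, 2.5 mM EDTA and 10% DMSO, enzyme 2–4 nM, 30 min compound preincubation. Fluorescein release read at ex 495/em 515 nm. IC50 from a four-parameter logistic fit.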
# Cathepsin K [7] = target: T1, Cathepsin K; experiment: Inhibitory constant against human cathepsin K
# How it was run: (§3)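 Slow-binding kinetics with cathepsin K (0.1 nM final, added to start the reaction) in 50 mM MES pH 5.5, 2.5 mM DTT, 2.5 mM EDTA, 10% DMSO, room temperature, stirred 1 mL cells. Z-Phe-Arg-AMC at 10-fold below Km (Km 30 μM), fluorescence ex 355/em 460 nm. Progress curves fitted for kobs; Ki, kon, koff averaged over at least three inhibitor concentrations.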
# [8] = target: T2, Cathepsin K (Homo sapiens) (UniProt P43235); experiment: Pre-steady-state kinetic parameter for inhibition of human cathepsin K; how it was run: as §3
# T2 sequence (whole entry): T1 sequence (P43235 whole entry)
# Papain = target: T3, Papain (Carica papaya, UniProt P00784); experiment: Inhibitory activity tested against papain at a pH 5.5
# T3 sequence (P00784 whole entry): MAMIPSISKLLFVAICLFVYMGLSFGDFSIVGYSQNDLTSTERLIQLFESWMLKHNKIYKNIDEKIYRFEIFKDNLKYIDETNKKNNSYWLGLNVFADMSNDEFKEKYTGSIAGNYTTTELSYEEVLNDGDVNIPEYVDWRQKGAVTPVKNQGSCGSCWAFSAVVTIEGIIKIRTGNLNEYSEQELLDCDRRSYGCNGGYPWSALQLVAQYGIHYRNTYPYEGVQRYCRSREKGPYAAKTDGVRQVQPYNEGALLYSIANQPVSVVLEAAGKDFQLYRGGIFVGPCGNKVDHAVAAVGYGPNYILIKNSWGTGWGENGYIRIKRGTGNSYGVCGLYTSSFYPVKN
# [9] = Bioavailability after oral administration of 20 mg/kg in rat; format: ADME, organism-based; settings: in vivo
# How it was run: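 Rats dosed orally at 20 mg/kg as a 1% methocel suspension, dosing volume 10 mL/kg; plasma levels followed over time and oral bioavailability derived.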
# [10] = Half life period in rat after (iv) administration; format: ADME, organism-based; settings: in vivo
# How it was run: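 Rats dosed intravenously in PEG-200/water (3:2), dosing volume 1 mL/kg; half-life derived from mean plasma levels.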
IC50 (Cathepsin B),IC50 (Procathepsin L),IC50 (Cathepsin K [1]),IC50 (Papain),bioavailability [9],half-life [10],SMILES,IC50 (Cathepsin K [2]),IC50 (Cathepsin K [3]),IC50 (Cathepsin K [4]),IC50 (Cathepsin K [5]),IC50 (Cathepsin K [6]),IC50 (Cathepsin K [7]),Ki (Cathepsin K [7]),k off [8],k on [8]
500 nM,100 nM,40 nM,–,–,–,N#CN1CC(OCc2ccccc2)C1,–,–,–,–,–,–,–,–,–
2000 nM,430 nM,100 nM,–,–,–,N#CN1CCC1,880 nM,480 nM,450 nM,> 100000 nM,–,–,–,–,–
75000 nM,23000 nM,13700 nM,–,–,–,N#CN1CCCC1CNC(=O)c1ccccc1 (stereo not given),–,–,–,–,–,–,–,–,–
1500 nM,350 nM,200 nM,–,–,–,N#CN1CCC(CNS(=O)(=O)c2ccccc2)C1 (stereo not given),–,–,–,–,–,–,–,–,–
250 nM,650 nM,70 nM,–,–,–,N#CN1CC(CNC(=O)c2ccccc2)C1,–,–,–,–,–,–,–,–,–
500 nM,100 nM,20 nM,–,–,–,N#CN1CC(OCC2CCCCC2)C1,–,–,–,–,–,–,–,–,–
–,11500 nM,12100 nM,–,–,–,N#CN1CCCC1CNS(=O)(=O)c1ccccc1 (stereo not given),–,–,–,–,–,–,–,–,–
300 nM,50 nM,20 nM,–,–,–,N#CN1CC(CNS(=O)(=O)c2ccccc2)C1,–,–,–,–,–,17 nM,20 nM,0.0028 s⁻¹,141000 M⁻¹ s⁻¹
1400 nM,80 nM,50 nM,230 nM,38%,2 h,N#CN1CCC(NS(=O)(=O)c2ccccc2)C1 (stereo not given),–,–,–,–,18 nM,81 nM,90 nM,0.0019 s⁻¹,19900 M⁻¹ s⁻¹
4200 nM,1750 nM,370 nM,–,–,–,N#CN1CCC(NC(=O)c2ccccc2)C1 (stereo not given),–,–,–,–,–,–,–,–,–
1100 nM,150 nM,100 nM,–,–,–,N#CN1CCC(COCc2ccccc2)C1 (stereo not given),–,–,–,–,–,–,–,–,–
–,–,–,–,–,–,N#CN1CC(CNC(=O)C2CCCCC2)C1,38 nM,27 nM,16 nM,> 100000 nM,10 nM,–,–,–,–
300 nM,850 nM,290 nM,–,–,–,N#CN1CCC(NC(=O)c2ccc(-c3ccccc3)cc2)C1 (stereo not given),–,–,–,–,–,–,–,–,–

SMILES,IC50 (Cathepsin B),IC50 (Procathepsin L),IC50 (Cathepsin K [1]),IC50 (Papain),bioavailability [9],half-life [10],IC50 (Cathepsin K [2]),IC50 (Cathepsin K [3]),IC50 (Cathepsin K [4]),IC50 (Cathepsin K [5]),IC50 (Cathepsin K [6]),IC50 (Cathepsin K [7]),Ki (Cathepsin K [7]),k off [8],k on [8]
N#CN1CCCC1 [CYANO-PYRROLIDINE],15000 nM,4000 nM,1000 nM,–,–,–,2300 nM,1500 nM,1630 nM,3400 nM,–,–,–,–,–
N#CN1Cc2cc3ccccc3nc2C1,2300 nM,450 nM,370 nM,–,–,–,280 nM,360 nM,340 nM,11400 nM,360 nM,370 nM,380 nM,0.0025 s⁻¹,6590 M⁻¹ s⁻¹
N#CN1CCC(NC(=O)OCc2ccccc2)C1 (stereo not given),200 nM,54 nM,40 nM,–,–,–,50 nM,90 nM,60 nM,150 nM,20 nM,40 nM,140 nM,0.0056 s⁻¹,67300 M⁻¹ s⁻¹
CCN(C#N)CC,> 100000 nM,> 100000 nM,> 100000 nM,–,–,–,–,–,–,–,–,–,–,–,–
